Calls of active or inactive are those of the source. No cut-off for these calls is given here.
Legend:
[1] = tested on: Blood; assay: Antiinflammatory activity in human whole blood assessed as inhibition of LPS-induced TNFalpha production at 10 uM treated for 30 mins followed by 5 hrs LPS challenge by ELISA-based WBCCS assay; type: functional
Method in brief: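 Human whole blood cells exposed to compound 30 min, then LPS-stimulated; supernatants collected after 5 h and TNF-α determined by ELISA; expressed as percent inhibition.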

[2] = tested on: Mus musculus; assay: Antiinflammatory activity in BALB/c mouse assessed as inhibition of LPS-induced TNFalpha production in plasma at 100 mg/kg, po by ELISA; type: functional
Method in brief: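 BALB/c mice dosed orally, vehicle 0.5% carboxymethylcellulose, rolipram as standard; LPS given 1 h later. Blood drawn 1.5 h after LPS; plasma TNF-α quantified by ELISA.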

[3] = tested on: PBMC; assay: Antiinflammatory activity in human PBMC assessed as inhibition of LPS-induced TNFalpha production treated for 30 mins followed by 5 hrs LPS challenge by ELISA assay; type: functional, cell-based
Method in brief: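 Human PBMC pre-treated with compound (0.03–100 µM) for 30 min, then LPS-stimulated 5 h; TNF-α measured. Controls: DMSO vehicle with LPS, unstimulated cells, rolipram standard. Mean ± S.E.M. of three experiments; IC50 from concentration–response.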

[4] = tested on: PBMC; assay: Cytotoxicity against human PBMC by MTS assay; type: cell-based
Method in brief: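 Viability of human PBMC determined by MTS across the concentrations tested in the LPS-stimulated TNF-α assay.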

| Compound | inhibition at 10 µM [1] | further results |
| --- | --- | --- |
| COc1cc(CCC(=O)CC(O)CCc2cccnc2)cc(OC)c1OC (stereo not drawn) | 12% | – |
| Cc1cccc(CCC(=O)/C=C/CCc2cccnc2)c1 | 25% | – |
| CN(C)c1ccc(CCC(=O)/C=C/CCc2cccnc2)cc1 | 32% | – |
| COc1ccc(COc2cc(CCC(=O)/C=C/CCc3cccnc3)ccc2OC)cc1 | 19% | – |
| O=C(/C=C/CCc1cccnc1)CCc1ccc(F)cc1 | 35% | – |
| N#Cc1ccc(CCC(=O)CC(O)CCc2cccnc2)cc1 (stereo not drawn) | 35% | – |
| COc1ccc(CCC(=O)CC(O)CCc2cccnc2)c(OC)c1 (stereo not drawn) | 22% | – |
| O=C(CCc1ccccc1)CC(O)CCc1cccnc1 (stereo not drawn) | 3% | – |
| N#Cc1ccc(CCC(=O)/C=C/CCc2cccnc2)cc1 | 9% | – |
| COc1cc(/C=C/C(=O)CC(=O)/C=C/c2ccc(O)c(OC)c2)ccc1O [CURCUMIN] | – | inhibition [2]: inactive; IC50 [3]: 2.71 µM |
| COc1ccc(OC)c(CCC(=O)CC(O)CCc2cccnc2)c1 (stereo not drawn) | 0% | – |
| COc1cccc(CCC(=O)/C=C/CCc2cccnc2)c1OC | 33% | – |
| O=C(CCc1ccc2c(c1)OCO2)CC(O)CCc1cccnc1 (stereo not drawn) | 41% | – |
| COc1ccc(CCC(=O)/C=C/CCc2cccnc2)c(OC)c1 | 56% | inhibition in vivo at 100 mg/kg [2]: 79%; inhibition [3]: Dose-dependent effect; IC50 ([3]; read-out: IC50): 2 µM; IC50 [4]: 38 µM |
| COc1ccc(CCC(=O)/C=C/CCc2cccnc2)cc1OC | 56% | inhibition in vivo at 100 mg/kg [2]: 50%; inhibition [3]: Dose-dependent effect; IC50 ([3]; read-out: IC50): 2.5 µM; IC50 [4]: 80 µM |
| COc1ccc(COc2ccc(CCC(=O)/C=C/CCc3cccnc3)cc2OC)cc1 | 40% | inhibition in vivo at 100 mg/kg [2]: 75%; IC50 ([3]; read-out: IC50): 24.1 µM; IC50 [4]: > 100 µM |
| O=C(CCc1ccc(Cl)cc1)CC(O)CCc1cccnc1 (stereo not drawn) | 16% | – |
| O=C(CCc1ccc(F)cc1)CC(O)CCc1cccnc1 (stereo not drawn) | 34% | – |
| COc1ccc(CCC(=O)CC(O)CCc2cccnc2)cc1OC (stereo not drawn) | 18% | – |
| COc1ccc(COc2ccc(CCC(=O)CC(O)CCc3cccnc3)cc2OC)cc1 (stereo not drawn) | 2% | – |
| COc1cc(CCC(=O)/C=C/CCc2cccnc2)cc(OC)c1OC | 23% | – |
| COc1ccc(COc2cc(CCC(=O)CC(O)CCc3cccnc3)ccc2OC)cc1 (stereo not drawn) | 44% | inhibition in vivo at 100 mg/kg [2]: 71%; IC50 ([3]; read-out: IC50): 5.7 µM; IC50 [4]: > 100 µM |
| COc1cccc(CCC(=O)CC(O)CCc2cccnc2)c1OC (stereo not drawn) | 10% | – |
| COc1ccc(OC)c(CCC(=O)/C=C/CCc2cccnc2)c1 | 0% | – |
| Cc1cccc(CCC(=O)CC(O)CCc2cccnc2)c1 (stereo not drawn) | 11% | – |
| O=C(/C=C/CCc1cccnc1)CCc1ccccc1 | 0% | – |
| CN(C)c1ccc(CCC(=O)CC(O)CCc2cccnc2)cc1 (stereo not drawn) | 0% | – |
| O=C(CC(O)CCc1cccnc1)/C(=C\CCc1cccnc1)Cc1ccc(Cl)cc1 (stereo not drawn) | 32% | – |

Reference: ChEMBL document CHEMBL1777800, “Novel diarylheptanoids as inhibitors of TNF-α production” (Bioorg Med Chem Lett, 2011)
